Source: PubChem
Sampled rows, rich in hits. Any-hit rate of the full collection: about 2.1%.
IMP-1 inh = blocks Pseudomonas aeruginosa IMP-1 metallo-beta-lactamase. purified IMP-1, nitrocefin hydrolysis, epi-absorbance fluorescence. inhibition, % at 5.6 µM. actives 0.45% (n = 290,000). AID 1556;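 active means inhibition above the mean plus 3 SD of all compounds in the same screening run, cut at about 4.5% in these data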;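 further: 0% = IMP-1 with DMSO and 100% = DMSO wells lacking enzyme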
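System – purified recombinant IMP-1 beta-lactamase · Input – IMP-1 dispensed at 0.2 nM · Timing – 15 min preincubation plus 25 min reaction at 25 °C · Signal – Epi-absorbance fluorescence, 480 nm excitation, 530 nm emission · Measure – percent IMP-1 inhibition derived from blank-referenced optical density · Controls – Enzyme-plus-DMSO low control, enzyme-free DMSO high control · Replication – singlicate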
PKA-R1A activ = activates the PKA-R1A holoenzyme complex. activation, % at 11.4 µM. PKA-R1A dissociation, Cy5-IP20 fluorescence polarization; scaled: DMSO 0%, 113 µM cGMP 100%. actives 0.083% (n = 340,000). AID 504707. P00514+P68181;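 active means percent activation above the mean of all tested compounds plus 3 SD, cut at about 19% in these data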;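 further: higher means more PKAc released from R1A so a rise in polarization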
MsrA inhibitor = bovine MsrA inhibition | inhibition, % at 15.5 µM | actives 0.75% (n = 360,000) | purified bovine MsrA, absorbance read-out; in the data active means inhibition above about 4.5%;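 further: 0% = vehicle wells with enzyme and 100% = reference inhibitor wells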
VIM-2 inhibitor = inhibitors of Pseudomonas aeruginosa VIM-2 metallo-beta-lactamase. actives 0.89% (n = 290,000). purified VIM-2, nitrocefin hydrolysis, epi-absorbance fluorescence. inhibition, % at 5.6 µM;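 active means inhibition above the mean of all tested compounds plus 3 SD, cutoff set per screening run, cut at about 7.5% in these data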;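 further: red hydrolysis product quenches plate fluorescence so inhibitors raise well fluorescence; 0% = enzyme with DMSO and 100% = DMSO without enzyme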
PKA-R2B act = activates the human PKA-R2B holoenzyme complex | PKA-R2B holoenzyme dissociation, Cy5-IP20 fluorescence polarization; R2B truncated from residue 108, S112A mutant; 0% DMSO only, 100% 113 µM cGMP | activation, % at 11.4 µM | actives 0.079% (n = 340,000) | P22694+P31323 | AID 504700;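 active means activation above a cutoff set at the mean over all compounds plus 3 SD, cut at about 18% in these data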;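 further: higher means more holoenzyme dissociation and a rise in polarization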
Target sequence (P31323 whole entry, looked up, other chains not shown, the tested form may be a part): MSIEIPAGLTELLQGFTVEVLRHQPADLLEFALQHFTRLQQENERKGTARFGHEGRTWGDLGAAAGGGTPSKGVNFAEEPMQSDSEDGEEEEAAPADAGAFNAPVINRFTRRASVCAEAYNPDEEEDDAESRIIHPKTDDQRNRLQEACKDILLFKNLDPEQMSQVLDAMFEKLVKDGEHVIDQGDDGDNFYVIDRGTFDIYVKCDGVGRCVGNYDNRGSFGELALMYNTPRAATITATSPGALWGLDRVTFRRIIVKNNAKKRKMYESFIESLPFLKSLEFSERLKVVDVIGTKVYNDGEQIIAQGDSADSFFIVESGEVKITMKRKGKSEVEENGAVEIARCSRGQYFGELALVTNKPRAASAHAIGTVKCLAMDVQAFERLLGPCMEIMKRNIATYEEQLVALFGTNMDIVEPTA
MsrA act = bovine methionine sulfoxide reductase A activation. actives 0.3% (n = 360,000). activation, % at 10.6 µM. purified bovine MsrA, absorbance read-out; in the data active means activation above about 7.5%;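 further: 0% = vehicle and 100% = reference activator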
R2B FP artifact = counter-screen for PKA-R2B activators: fluorescence polarization artifacts. actives 6% (n = 270). activation, % at 11.4 µM. shares compounds with PKA-R2B act. AID 504796. FP artifact counterscreen; in the data active means activation above about 20%;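 further: Cy5 labelled IP20 peptide probe with compound but no PKA protein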
PKA-R2B confirm = confirmation of human PKA-R2B complex activators; actives 9% (n = 270); activation, % at 11.4 µM; shares compounds with PKA-R2B act; fluorescence polarization, activation; in the data active means activation above about 19%
Target sequence (P31323 whole entry, looked up): as the sequence (P31323 whole entry, looked up, other chains not shown, the tested form may be a part) above
Active calls of the source: *; i = inactive; nt = not tested or not shown; + = active, no number.

SMILES	IMP-1 inh	PKA-R1A activ	MsrA inhibitor	VIM-2 inhibitor	PKA-R2B act	MsrA act	R2B FP artifact	PKA-R2B confirm
O=C(c1ccc(OCC2CCCO2)cc1)N1CCN(c2ccccc2)CC1 (stereo unspecified)	1	4	-1	0	19*	-10	3	5
Cc1ccc2nc(SCC(=O)O)nc(C)c2c1	-3	7	1	-3	20*	-14	2	2
C[C@@H]1CN([C@@H](C)CO)C(=O)c2ccccc2-c2ccccc2CO[C@@H]1CN(C)Cc1ccc(Cl)c(Cl)c1	nt	nt	1	nt	nt	nt	nt	nt
COC(=O)C1=C(C)N(Cc2cccc(C(F)(F)F)c2)C(=NCc2ccc3c(c2)OCO3)NC1c1cccc(Cl)c1 (stereo unspecified)	nt	nt	0	nt	nt	nt	nt	nt
CSc1nc(NCCN(C)C)c2sc3nc(-c4ccco4)c4c(c3c2n1)CCC4	nt	4	0	nt	-11	-2	nt	nt
Cc1ccc(C(NC(=O)N2CCOCC2)C(Cl)Cl)cc1F (stereo unspecified)	-3	-11	1	-1	22*	-3	5	5
N#Cc1c(N2CCCCC2)nc(N)c2c(N)nc3c(c12)CC(c1ccccc1)O3 (stereo unspecified)	-1	2	4	-2	-7	-2	nt	nt
Cc1cccc(N2CC(C(=O)NCCC3=CCCCC3)CC2=O)c1C (stereo unspecified)	nt	-2	0	nt	0	-11	nt	nt
COc1ccc(CCNC(=O)Cn2c(=O)oc3cc(Cl)ccc32)cc1OC	-2	7	0	-3	19*	-3	0	-2
c1ccc(CN2CCOCC2)cc1	-3	-12	-1	-7	-5	-10	nt	nt
CCc1ccc(/C=C2\SC(=S)N(CCCC(=O)N3CCN(C)CC3)C2=O)cc1	nt	-6	1	nt	1	-2	nt	nt
Cc1cccc(N=c2c([N+](=O)[O-])nn(-c3ccc(Cl)cc3)n2O)c1	-2	-6	0	-3	-7	-1	nt	nt
CC(=O)C1=C(C)NC(=S)NC1c1ccccc1 (stereo unspecified)	nt	nt	1	nt	nt	nt	nt	nt
Brc1ccc2cccnc2c1	-2	6	1	-3	23*	-3	-1	0
O=C(Cn1ccnc1[N+](=O)[O-])N(CCO)CCO	nt	-5	1	nt	-10	2	nt	nt
COc1ccc(S(=O)(=O)Nc2c(O)ccc3ccccc23)cc1OC	nt	0	-1	nt	-2	-4	nt	nt
COc1ccc(OCc2cccc(C(=O)O)c2)cc1	nt	13	0	nt	-11	0	nt	nt
Cc1ccc(NC(=O)C2(C)CCN2C(=O)Cc2ccc(C(C)(C)C)cc2)cc1C (stereo unspecified)	nt	nt	0	nt	nt	4	nt	nt
Oc1ccc(N=Cc2cc(Br)c(N3CCOCC3)o2)cc1	-2	-11	1	-1	5	-3	nt	nt
COc1ccc(/C=N/NC2=NS(=O)(=O)c3ccccc32)cc1	-3	4	4	-3	23*	-5	2	3
CCCCN(C=O)c1c(CC)nc2ccc(C(=O)N3CCN(C(=O)c4ccco4)CC3)cn12	nt	nt	1	nt	nt	0	nt	nt
CCOC(=O)CCc1c(C)c2ccc3c(c2oc1=O)CN(CCCO)CO3	-2	-4	2	-5	-4	-4	nt	nt
COc1ccc(CN2CCN(Cc3ccc4ccccc4c3)CC2)cc1OC	-2	-9	0	-2	23*	-5	-2	-5
[O-]c1n[n+](-c2ccc(Cl)cc2Cl)cc2ccccc12	-4	-8	2	0	-4	-10	nt	nt
Cc1nc2scc(C)n2c(=O)c1S(=O)(=O)Nc1ccc(F)cc1	-1	12	2	2	22*	-5	4	2
SMILES	IMP-1 inh	PKA-R1A activ	MsrA inhibitor	VIM-2 inhibitor	PKA-R2B act	MsrA act	R2B FP artifact	PKA-R2B confirm
CCn1c(SCc2nc3scc(-c4ccccc4)c3c(=O)[nH]2)nnc1-c1ccc(Cl)cc1	-2	-2	-1	-1	20*	-15	-2	-3
O=C(NNC(=O)c1cc(Br)c(Br)s1)c1ccncc1	nt	-10	3	nt	-1	-3	nt	nt
Cn1c2ccccc2c2nnc(SCc3nnc(-c4ccccc4)o3)nc21	-2	nt	nt	-2	nt	nt	nt	nt
CN(C)c1ccc(NC(=O)CSc2nc3ccccc3c(=O)n2CC2CCCO2)cc1 (stereo unspecified)	0	3	0	-3	-5	-3	nt	nt
CC#CC(=O)NCC1(N(C)Cc2ccccc2)Cc2ccccc2C1	-2	5	-1	-4	18*	-4	6	2
O=C(Cc1ccc(Cl)cc1Cl)NC1CCCCCC1	-1	10	0	-2	23*	-9	-4	-1
CCc1c(C)c(C#N)c2nc3ccccc3n2c1NCCN(C)C	-3	-2	1	6	-13	1	nt	nt
CCCc1cc(=O)n2[nH]c(NCc3c(Cl)cccc3Cl)nc2n1	-2	15	0	-3	24*	-4	22*	18
NC(=O)CC(NC(=O)c1ccc(Br)cc1)c1ccc(N2CCC(Cc3ccccc3)CC2)c([N+](=O)[O-])c1 (stereo unspecified)	-2	-1	1	-1	19*	-12	10	11
COc1ccccc1C(=O)NC(CCSC)C(=O)NCc1ccncc1 (stereo unspecified)	nt	7	-1	nt	21*	-5	0	1
Cc1ccc(CNc2ccc3nnc(-c4ccccc4)n3n2)cc1	-3	6	0	-4	11	0	nt	nt
C=CCNC(=O)c1onc(CSc2ccncc2)c1C(=O)NCC=C	nt	-9	0	nt	22*	-2	3	0
O=C1C2=C(SCCS2)C(=O)N1c1ccccc1	0	-9	0	0	24*	0	-3	-2
CCCN(C)C[C@@H]1Oc2ncc(Br)cc2C(=O)N([C@@H](C)CO)C[C@H]1C	nt	3	0	nt	20*	-6	5	3
CCCc1cc(NC(=O)CCl)n(-c2ccccc2)n1	-1	0	0	-4	20*	-4	0	-3
O=C(c1ccc(Cl)cc1)[C@@H]1[C@@H]2C(=O)N(c3ccccc3)C(=O)[C@@H]2C2c3ccccc3C=NN21 (stereo partly specified)	-1	-1	0	-2	26*	-15	4	0
O=C(CSc1nnc(NC(=O)c2c(F)cccc2F)s1)NCC1CCCO1 (stereo unspecified)	nt	-10	1	nt	-3	-1	nt	nt
CCOC1(OCC)OC(c2ccccc2)=C(C#N)C(C=Cc2ccccc2)C1(OCC)OCC (stereo unspecified)	nt	6	0	nt	-3	-1	nt	nt
Cc1ccccc1CN1CCN(Cc2cc3ccccc3o2)CC1CCO (stereo unspecified)	-3	3	0	-3	-13	-3	nt	nt
